Results from ChEMBL document CHEMBL1136635, “Modification of the N-terminus of peptidomimetic protein tyrosine phosphatase 1B (PTP1B) inhibitors: identification of analogues with cellular activity” (Bioorg Med Chem Lett, 2003).

Biological target: Receptor-type tyrosine-protein phosphatase F (Homo sapiens) (UniProt P10586)
Sequence (P10586 whole entry): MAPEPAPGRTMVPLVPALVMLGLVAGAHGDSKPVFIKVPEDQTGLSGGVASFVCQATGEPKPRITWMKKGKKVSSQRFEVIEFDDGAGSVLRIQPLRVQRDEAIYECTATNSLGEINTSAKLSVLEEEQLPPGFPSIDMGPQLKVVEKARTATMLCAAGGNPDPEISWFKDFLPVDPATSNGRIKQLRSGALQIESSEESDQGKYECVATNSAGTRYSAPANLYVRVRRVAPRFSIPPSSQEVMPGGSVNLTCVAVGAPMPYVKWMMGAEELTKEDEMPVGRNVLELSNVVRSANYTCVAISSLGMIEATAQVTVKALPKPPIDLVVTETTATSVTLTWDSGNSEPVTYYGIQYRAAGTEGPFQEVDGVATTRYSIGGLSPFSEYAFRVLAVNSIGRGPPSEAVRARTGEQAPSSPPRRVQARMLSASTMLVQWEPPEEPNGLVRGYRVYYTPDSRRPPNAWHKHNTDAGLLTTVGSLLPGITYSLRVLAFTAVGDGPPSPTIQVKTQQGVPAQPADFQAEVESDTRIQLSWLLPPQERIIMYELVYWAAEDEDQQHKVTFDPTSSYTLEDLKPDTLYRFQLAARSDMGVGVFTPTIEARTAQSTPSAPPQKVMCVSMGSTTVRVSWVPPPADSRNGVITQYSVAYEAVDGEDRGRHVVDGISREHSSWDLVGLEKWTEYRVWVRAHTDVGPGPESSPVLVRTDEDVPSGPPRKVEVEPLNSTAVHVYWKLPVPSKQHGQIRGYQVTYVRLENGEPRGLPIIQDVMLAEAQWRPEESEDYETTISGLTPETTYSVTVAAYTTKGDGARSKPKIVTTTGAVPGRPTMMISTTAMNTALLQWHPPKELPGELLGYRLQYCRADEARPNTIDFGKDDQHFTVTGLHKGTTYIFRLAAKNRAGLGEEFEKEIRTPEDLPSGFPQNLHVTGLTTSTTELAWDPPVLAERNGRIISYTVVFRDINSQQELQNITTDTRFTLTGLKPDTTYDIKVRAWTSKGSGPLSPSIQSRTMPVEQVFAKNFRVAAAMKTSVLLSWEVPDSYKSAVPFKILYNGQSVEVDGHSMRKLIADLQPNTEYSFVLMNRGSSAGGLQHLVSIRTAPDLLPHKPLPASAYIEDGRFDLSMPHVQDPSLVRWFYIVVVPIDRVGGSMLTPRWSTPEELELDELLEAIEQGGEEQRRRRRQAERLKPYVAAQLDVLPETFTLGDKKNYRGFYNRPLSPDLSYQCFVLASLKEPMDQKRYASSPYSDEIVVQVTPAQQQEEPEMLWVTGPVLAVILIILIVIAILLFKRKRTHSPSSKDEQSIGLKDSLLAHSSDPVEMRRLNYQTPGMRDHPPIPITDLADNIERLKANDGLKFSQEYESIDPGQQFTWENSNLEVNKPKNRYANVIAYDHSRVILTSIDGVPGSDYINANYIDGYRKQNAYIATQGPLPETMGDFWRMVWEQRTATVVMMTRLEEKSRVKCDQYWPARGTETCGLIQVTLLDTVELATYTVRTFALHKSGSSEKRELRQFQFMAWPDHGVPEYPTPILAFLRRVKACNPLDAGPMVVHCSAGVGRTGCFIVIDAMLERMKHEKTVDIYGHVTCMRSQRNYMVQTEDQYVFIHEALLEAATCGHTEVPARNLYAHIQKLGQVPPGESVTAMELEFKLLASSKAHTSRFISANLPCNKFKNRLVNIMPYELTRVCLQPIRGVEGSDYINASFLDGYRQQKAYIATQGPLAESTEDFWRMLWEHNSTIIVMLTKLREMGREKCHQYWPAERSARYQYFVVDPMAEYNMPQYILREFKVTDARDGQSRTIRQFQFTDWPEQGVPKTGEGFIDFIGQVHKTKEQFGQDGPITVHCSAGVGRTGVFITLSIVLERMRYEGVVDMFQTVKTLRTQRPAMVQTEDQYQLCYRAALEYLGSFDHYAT
Assay: Inhibitory activity against phosphatase (LAR) at a concentration of 100 uM
Procedure, shortened: (§1)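 Purified recombinant human enzyme constructs; PTP1B is a C-terminally truncated soluble form, tested alongside LAR and SHP-2. Activity is read as the initial rate of p-nitrophenyl phosphate (pNPP) hydrolysis and reported as percent inhibition. PTP1B is tested at 100, 10 and 1 µM, or 10 and 1 µM in the salicylate series; LAR and SHP-2 at 100 µM.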
For `CCCCCNC(=O)[C@H](Cc1ccc(OCC(=O)O)c(C(=O)O)c1)NC(=O)[C@H](CCOCOC)NC(=O)OC(C)(C)C`, the inhibition was 0%.
Work on `CCCCCNC(=O)[C@H](Cc1ccc(OC(C(=O)O)C(=O)O)cc1)NC(=O)[C@H](Cc1ccccc1)NC(=O)CCNC(=O)OC(C)(C)C` yielded an inhibition of 2%.
`CCCCCNC(=O)[C@H](Cc1ccc(OCC(=O)O)c(C(=O)O)c1)NC(=O)[C@H](Cc1ccccn1)NC(=O)OC(C)(C)C` gave an inhibition of 2%.
`CCCCCNC(=O)[C@H](Cc1ccc(OCC(=O)O)c(C(=O)O)c1)NC(=O)[C@H](Cc1ccccc1)NC(=O)Cc1ccccc1` gave an inhibition of 0%.
With `CCCCCNC(=O)[C@H](Cc1ccc(OCC(=O)O)c(C(=O)O)c1)NC(=O)[C@H](Cc1ccccc1)NC(=O)Cc1ccc(C)cc1` the inhibition was 6%.
Compound `CCCCCNC(=O)[C@H](Cc1ccc(OCC(=O)O)c(C(=O)O)c1)NC(=O)[C@H](Cc1ccccc1)N1CCCC1=O` has an inhibition of 0%.
Compound `CCCCCNC(=O)[C@H](Cc1ccc(OCC(=O)O)c(C(=O)O)c1)NC(=O)[C@H](Cc1ccccc1)NC(=O)CCCO` has an inhibition of 0%.

Tested on: not listed separately
Assay: Uptake of 2-DOG (2-deoxyglucose) into L6 myocytes in the presence of half-maximal concentration of insulin at 100 uM
Format: functional, Rattus norvegicus
Procedure, shortened: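 L6 myotubes are exposed to compound at 100 µM with 10 nM insulin, a dose eliciting about 50% of maximal uptake. The initial rate of 2-[3H]deoxyglucose uptake is measured, with L-[14C]glucose marking extracellular space, and normalized to recovered lysate protein. Net insulin-dependent transport with inhibitor is expressed as a percent of that without inhibitor.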
In the case of `CCCCCNC(=O)[C@H](Cc1ccc(OCC(=O)O)c(C(=O)O)c1)NC(=O)[C@H](CCOCOC)NC(=O)OC(C)(C)C`, the “Control Uptake” value is reported as 113%.
In the case of `CCCCCNC(=O)[C@H](Cc1ccc(OC(C(=O)O)C(=O)O)cc1)NC(=O)[C@H](Cc1ccccc1)NC(=O)CCNC(=O)OC(C)(C)C`, the “Control Uptake” value is reported as 87%.
For `CCCCCNC(=O)[C@H](Cc1ccc(OCC(=O)O)c(C(=O)O)c1)NC(=O)[C@H](Cc1ccccn1)NC(=O)OC(C)(C)C`, the “Control Uptake” value was 106%.
In the case of `CCCCCNC(=O)[C@H](Cc1ccc(OCC(=O)O)c(C(=O)O)c1)NC(=O)[C@H](Cc1ccccc1)NC(=O)Cc1ccccc1`, the “Control Uptake” value is reported as 73%.
In the case of `CCCCCNC(=O)[C@H](Cc1ccc(OCC(=O)O)c(C(=O)O)c1)NC(=O)[C@H](Cc1ccccc1)NC(=O)Cc1ccc(C)cc1`, the “Control Uptake” value is reported as 77%.
In the case of `CCCCCNC(=O)[C@H](Cc1ccc(OCC(=O)O)c(C(=O)O)c1)NC(=O)[C@H](Cc1ccccc1)N1CCCC1=O`, the “Control Uptake” value is reported as 95%.
With `CCCCCNC(=O)[C@H](Cc1ccc(OCC(=O)O)c(C(=O)O)c1)NC(=O)[C@H](Cc1ccccc1)NC(=O)CCCO` the “Control Uptake” value was 108%.

Biological target: T1, Tyrosine-protein phosphatase non-receptor type 11 (Homo sapiens) (UniProt Q06124)
T1 sequence (whole entry): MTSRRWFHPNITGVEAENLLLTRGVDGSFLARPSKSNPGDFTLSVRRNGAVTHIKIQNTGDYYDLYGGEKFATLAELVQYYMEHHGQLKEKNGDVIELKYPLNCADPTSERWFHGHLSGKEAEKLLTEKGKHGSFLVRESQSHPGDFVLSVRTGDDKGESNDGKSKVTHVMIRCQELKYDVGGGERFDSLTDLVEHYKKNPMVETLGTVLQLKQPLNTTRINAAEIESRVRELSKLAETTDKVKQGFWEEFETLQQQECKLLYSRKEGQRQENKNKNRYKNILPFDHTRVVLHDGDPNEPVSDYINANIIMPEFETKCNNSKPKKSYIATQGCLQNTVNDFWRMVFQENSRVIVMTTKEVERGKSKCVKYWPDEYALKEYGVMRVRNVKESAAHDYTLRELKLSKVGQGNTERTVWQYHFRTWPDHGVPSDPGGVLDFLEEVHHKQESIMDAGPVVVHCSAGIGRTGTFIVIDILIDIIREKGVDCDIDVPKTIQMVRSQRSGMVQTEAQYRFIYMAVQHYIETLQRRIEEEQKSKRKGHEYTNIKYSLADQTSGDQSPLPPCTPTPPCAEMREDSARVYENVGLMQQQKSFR
Assay: Inhibition of recombinant human phosphatase (SHP-2) at a concentration of 100 uM
Procedure, shortened: as §1
For `CCCCCNC(=O)[C@H](Cc1ccc(OCC(=O)O)c(C(=O)O)c1)NC(=O)[C@H](CCOCOC)NC(=O)OC(C)(C)C`, the inhibition was 6%.
In the case of `CCCCCNC(=O)[C@H](Cc1ccc(OC(C(=O)O)C(=O)O)cc1)NC(=O)[C@H](Cc1ccccc1)NC(=O)CCNC(=O)OC(C)(C)C`, the inhibition is reported as 8%.
For `CCCCCNC(=O)[C@H](Cc1ccc(OCC(=O)O)c(C(=O)O)c1)NC(=O)[C@H](Cc1ccccn1)NC(=O)OC(C)(C)C`, the inhibition was 1%.
Compound `CCCCCNC(=O)[C@H](Cc1ccc(OCC(=O)O)c(C(=O)O)c1)NC(=O)[C@H](Cc1ccccc1)NC(=O)Cc1ccccc1` has an inhibition of 18%.
With `CCCCCNC(=O)[C@H](Cc1ccc(OCC(=O)O)c(C(=O)O)c1)NC(=O)[C@H](Cc1ccccc1)NC(=O)Cc1ccc(C)cc1` the inhibition was 20%.
With `CCCCCNC(=O)[C@H](Cc1ccc(OCC(=O)O)c(C(=O)O)c1)NC(=O)[C@H](Cc1ccccc1)N1CCCC1=O` the inhibition was 5%.
Compound `CCCCCNC(=O)[C@H](Cc1ccc(OCC(=O)O)c(C(=O)O)c1)NC(=O)[C@H](Cc1ccccc1)NC(=O)CCCO` has an inhibition of 27%.

Biological target: T2, Tyrosine-protein phosphatase non-receptor type 1 (Homo sapiens) (UniProt P18031)
T2 sequence (whole entry): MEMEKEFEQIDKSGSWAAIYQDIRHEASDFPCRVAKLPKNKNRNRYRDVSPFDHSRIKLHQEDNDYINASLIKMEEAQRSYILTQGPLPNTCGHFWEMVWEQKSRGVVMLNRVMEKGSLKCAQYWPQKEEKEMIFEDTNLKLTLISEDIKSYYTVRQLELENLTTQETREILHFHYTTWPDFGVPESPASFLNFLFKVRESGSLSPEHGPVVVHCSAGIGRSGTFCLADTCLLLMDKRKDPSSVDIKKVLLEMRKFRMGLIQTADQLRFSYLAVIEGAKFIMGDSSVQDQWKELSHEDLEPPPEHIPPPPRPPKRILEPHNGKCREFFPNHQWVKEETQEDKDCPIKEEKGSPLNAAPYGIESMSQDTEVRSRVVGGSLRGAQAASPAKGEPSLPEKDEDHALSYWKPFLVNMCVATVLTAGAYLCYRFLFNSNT
Assay: Inhibitory activity against human protein tyrosine phosphatase 1B (PTP1B) at a concentration of 1 uM
Procedure, shortened: as §1
`CCCCCNC(=O)[C@H](Cc1ccc(OCC(=O)O)c(C(=O)O)c1)NC(=O)[C@H](CCOCOC)NC(=O)OC(C)(C)C` gave an inhibition of 6%.
Work on `CCCCCNC(=O)[C@H](Cc1ccc(OC(C(=O)O)C(=O)O)cc1)NC(=O)[C@H](Cc1ccccc1)NC(=O)CCNC(=O)OC(C)(C)C` yielded an inhibition of 14%.
For `CCCCCNC(=O)[C@H](Cc1ccc(OCC(=O)O)c(C(=O)O)c1)NC(=O)[C@H](Cc1ccccn1)NC(=O)OC(C)(C)C`, the inhibition was 10%.
Work on `CCCCCNC(=O)[C@H](Cc1ccc(OCC(=O)O)c(C(=O)O)c1)NC(=O)[C@H](Cc1ccccc1)NC(=O)Cc1ccccc1` yielded an inhibition of 45%.
Work on `CCCCCNC(=O)[C@H](Cc1ccc(OCC(=O)O)c(C(=O)O)c1)NC(=O)[C@H](Cc1ccccc1)NC(=O)Cc1ccc(C)cc1` yielded an inhibition of 39%.
In the case of `CCCCCNC(=O)[C@H](Cc1ccc(OCC(=O)O)c(C(=O)O)c1)NC(=O)[C@H](Cc1ccccc1)N1CCCC1=O`, the inhibition is reported as 24%.
`CCCCCNC(=O)[C@H](Cc1ccc(OCC(=O)O)c(C(=O)O)c1)NC(=O)[C@H](Cc1ccccc1)NC(=O)CCCO` showed an inhibition of 23%.

Biological target: T2, Tyrosine-protein phosphatase non-receptor type 1 (Homo sapiens)
Assay: Inhibitory activity against human protein tyrosine phosphatase 1B (PTP1B) at a concentration of 100 uM
Procedure, shortened: as §1
In the case of `CCCCCNC(=O)[C@H](Cc1ccc(OC(C(=O)O)C(=O)O)cc1)NC(=O)[C@H](Cc1ccccc1)NC(=O)CCNC(=O)OC(C)(C)C`, the inhibition is reported as 93%.

Biological target: T2, Tyrosine-protein phosphatase non-receptor type 1 (Homo sapiens)
Assay: Inhibitory activity against human protein tyrosine phosphatase 1B (PTP1B) at a concentration of 10 uM
Procedure, shortened: as §1
`CCCCCNC(=O)[C@H](Cc1ccc(OCC(=O)O)c(C(=O)O)c1)NC(=O)[C@H](CCOCOC)NC(=O)OC(C)(C)C` showed an inhibition of 42%.
In the case of `CCCCCNC(=O)[C@H](Cc1ccc(OC(C(=O)O)C(=O)O)cc1)NC(=O)[C@H](Cc1ccccc1)NC(=O)CCNC(=O)OC(C)(C)C`, the inhibition is reported as 62%.
For `CCCCCNC(=O)[C@H](Cc1ccc(OCC(=O)O)c(C(=O)O)c1)NC(=O)[C@H](Cc1ccccn1)NC(=O)OC(C)(C)C`, the inhibition was 50%.
`CCCCCNC(=O)[C@H](Cc1ccc(OCC(=O)O)c(C(=O)O)c1)NC(=O)[C@H](Cc1ccccc1)NC(=O)Cc1ccccc1` gave an inhibition of 87%.
`CCCCCNC(=O)[C@H](Cc1ccc(OCC(=O)O)c(C(=O)O)c1)NC(=O)[C@H](Cc1ccccc1)NC(=O)Cc1ccc(C)cc1` gave an inhibition of 85%.
`CCCCCNC(=O)[C@H](Cc1ccc(OCC(=O)O)c(C(=O)O)c1)NC(=O)[C@H](Cc1ccccc1)N1CCCC1=O` gave an inhibition of 71%.
`CCCCCNC(=O)[C@H](Cc1ccc(OCC(=O)O)c(C(=O)O)c1)NC(=O)[C@H](Cc1ccccc1)NC(=O)CCCO` gave an inhibition of 78%.
